According to ChEMBL document CHEMBL1159065, “Conjugates of desferrioxamine B (DFOB) with derivatives of adamantane or with orally available chelators as potential agents for treating iron overload” (J Med Chem, 2010):
Values after ≈ are worked out from the molar mass of the structure shown. Active and inactive are the calls of the source. No cut-off for these calls is given here.

Experiments:
[1] = Solubility in water; assay type: physicochemical
[2] = system: SK-N-MC; experiment: Induction of [59Fe] mobilization in human SK-N-MC cells prelabeled with [59Fe]transferrin at 50 uM after 3 hrs relative to untreated control; assay type: functional
In short: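 Cells prelabeled with 59Fe-Tf (0.75 μM), 3 h, 37 °C; washed four times in ice-cold PBS, then exposed to chelator (50 μM) 3 h at 37 °C. Medium removed by Pasteur pipet; gamma counting of cell pellet and supernatant gives released 59Fe as % of cellular 59Fe. Mean ± SD, three experiments, triplicate determinations each.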

[3] = Toxicity in MDCK cells by MTT method; assay type: cell-based, Canis lupus familiaris; conditions: dog
In short: (§1)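 MTT proliferation assay giving IC50; MTT colour checked proportional to viable cell number by Trypan blue (SK-N-MC) or total cell protein (MDCK II). SK-N-MC grown as in earlier work; MDCK II cultured by standard procedures.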

[4] = Toxicity in human SK-N-MC cells by MTT method; assay type: cell-based; in short: as §1
[5] = target: Serotransferrin (Homo sapiens) (UniProt P02787); experiment: Inhibition of [59Fe] uptake from [59Fe]transferrin in human SK-N-MC cells assessed as at 50 uM after 3 hrs relative to untreated control; values are per cent of control
Serotransferrin (Homo sapiens), sequence (P02787 whole entry): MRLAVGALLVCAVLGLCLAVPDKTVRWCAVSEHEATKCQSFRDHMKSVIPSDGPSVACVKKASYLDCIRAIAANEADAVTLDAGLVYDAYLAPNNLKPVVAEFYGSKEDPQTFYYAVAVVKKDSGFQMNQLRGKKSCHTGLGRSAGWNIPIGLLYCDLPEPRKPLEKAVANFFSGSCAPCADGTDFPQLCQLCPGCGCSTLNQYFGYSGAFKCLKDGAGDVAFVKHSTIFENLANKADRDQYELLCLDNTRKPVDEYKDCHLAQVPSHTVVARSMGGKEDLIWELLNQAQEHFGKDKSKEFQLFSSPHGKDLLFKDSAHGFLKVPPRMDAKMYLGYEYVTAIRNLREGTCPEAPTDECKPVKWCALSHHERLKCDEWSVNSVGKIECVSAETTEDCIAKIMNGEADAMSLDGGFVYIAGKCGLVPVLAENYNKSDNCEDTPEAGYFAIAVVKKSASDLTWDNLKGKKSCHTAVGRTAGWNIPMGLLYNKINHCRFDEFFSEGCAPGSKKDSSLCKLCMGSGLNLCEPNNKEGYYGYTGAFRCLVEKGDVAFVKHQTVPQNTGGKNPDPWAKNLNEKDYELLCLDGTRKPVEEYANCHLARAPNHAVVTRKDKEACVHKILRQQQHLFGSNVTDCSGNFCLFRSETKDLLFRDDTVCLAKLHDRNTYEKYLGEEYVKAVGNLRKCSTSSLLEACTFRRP

[6] = Partition coefficient, log P by shake flask method; assay type: physicochemical; conditions: octanol/water
[7] = Partition coefficient, log P by RP-HPLC; assay type: physicochemical; conditions: octanol/water
[8] = system: SK-N-MC; experiment: Induction of [59Fe] mobilization in human SK-N-MC cells prelabeled with [59Fe]transferrin at 50 uM after 3 hrs relative to desferrioxamine B; assay type: functional
In short: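 Cells were prelabeled with 59Fe-Tf (0.75 μM) for 3 h at 37 °C, washed four times with ice-cold PBS, then exposed to chelator (50 μM) for 3 h at 37 °C. Released 59Fe in the medium and cell-pellet 59Fe were counted by γ-counter. DFOB was run in parallel. Data are mean ± SD of three experiments, each with triplicate determinations.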

[9] = target: Serotransferrin (Homo sapiens) (UniProt P02787); experiment: Inhibition of [59Fe] uptake from [59Fe]transferrin in human SK-N-MC cells at 50 uM after 3 hrs relative to relative to desferrioxamine B; assay type: cell-based
In short: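 SK-N-MC cells incubated with 59Fe-Tf (0.75 μM) plus chelator (50 μM), 3 h at 37 °C; washed four times in ice-cold PBS, then Pronase (1 mg/mL) 30 min at 4 °C. Pronase-insensitive pellet after centrifugation taken as internalized 59Fe, expressed as % of untreated control. Mean ± SD, three experiments, triplicate determinations each.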

Compound: CC(=O)N(O)CCCCCNC(=O)CCC(=O)N(O)CCCCCNC(=O)CCC(=O)N(O)CCCCCN [DEFEROXAMINE]
- solubility [1]: 400 mM (≈ 224 mg/mL)
- Activity [2]: 12%
- IC50 [3]: 9.49 µM
- IC50 [4]: 16 µM
- residual activity [5]: 87%

Compound: O=C(O)c1ccc(-n2nc(-c3ccccc3O)nc2-c2ccccc2O)cc1 [DEFERASIROX]
- IC50 [4]: 20.5 µM
- residual activity [5]: 39%
- logP [6]: 3.8

Compound: CC(=O)N(O)CCCCCNC(=O)CCC(=O)N(O)CCCCCNC(=O)CCC(=O)N(O)CCCCCNC(=O)C12CC3CC(C)(CC(C)(C3)C1)C2
- logP [7]: 1.95
- fold change (FC) [8]: 3
- IC50 [3]: 163 µM
- IC50 [4]: 92.4 µM
- inhibition [9]: Active
- residual activity [5]: 18%
- logP [6]: 2.92

Compound: CN(C)C(=S)NN=C(c1ccccn1)c1ccccn1
- residual activity [5]: 12%

Compound: CC(=O)N(O)CCCCCNC(=O)CCC(=O)N(O)CCCCCNC(=O)CCC(=O)N(O)CCCCCNC(=O)c1ccc(-n2nc(-c3ccccc3O)nc2-c2ccccc2O)cc1
- logP [7]: 3.02
- Activity [2]: Active
- IC50 [3]: 23.4 µM
- IC50 [4]: 20.6 µM
- inhibition [9]: Active
- logP [6]: 2.17

Compound: CC(=O)N(O)CCCCCNC(=O)CCC(=O)N(O)CCCCCNC(=O)CCC(=O)N(O)CCCCCNC(=O)Cn1ccc(=O)c(O)c1C
- logP [7]: -1.16
- IC50 [3]: > 300 µM
- IC50 [4]: > 200 µM
- logP [6]: -1.29

Compound: CC(=O)N(O)CCCCCNC(=O)CCC(=O)N(O)CCCCCNC(=O)CCC(=O)N(O)CCCCCNC(=O)C12CC3CC(CC(C3)C1)C2
- logP [7]: 1.29
- fold change (FC) [8]: 2.2
- IC50 [3]: 119 µM
- IC50 [4]: 174 µM
- inhibition [9]: Active
- logP [6]: 2.11

Compound: CC(=O)N(O)CCCCCNC(=O)CCC(=O)N(O)CCCCCNC(=O)CCC(=O)N(O)CCCCCNC(=O)CC12CC3CC(CC(C3)C1)C2
- logP [7]: 1.47
- fold change (FC) [8]: 2.8
- IC50 [3]: 226 µM
- IC50 [4]: 167 µM
- inhibition [9]: Active
- logP [6]: 2.21

Compound: COC(=O)c1ccccc1C(=O)OC [DIMETHYL PHTHALATE]
- logP [6]: 1.61

Compound: CC(=O)N(O)CCCCCNC(=O)CCC(=O)N(O)CCCCCNC(=O)CCC(=O)N(O)CCCCCNC(=O)COc1ccc(C)cc1
- logP [7]: 0.93
- Activity [2]: Active
- IC50 [3]: > 150 µM
- IC50 [4]: > 200 µM
- inhibition [9]: Active
- logP [6]: 1.68

Compound: c1ccc2c(c1)oc1ccccc12 [DIBENZOFURAN]
- logP [6]: 4.04

Compound: Cc1c(O)c(=O)ccn1C [DEFERIPRONE]
- Activity [2]: inactive
- IC50 [4]: 166 µM
- logP [6]: -1.02

Compound: c1ccc2ccccc2c1
- logP [6]: 3.32

Compound: CC(=O)N(O)CCCCCNC(=O)CCC(=O)N(O)CCCCCNC(=O)CCC(=O)N(O)CCCCCNC(=O)C12CC3CC(CC(O)(C3)C1)C2
- logP [7]: -0.11
- Activity [2]: inactive
- IC50 [3]: > 100 µM
- IC50 [4]: > 200 µM
- logP [6]: 0.29
